The record followed here is ChEMBL document CHEMBL1131413, “Mutational evidence for a common kappa antagonist binding pocket in the wild-type kappa and mutant mu[K303E] opioid receptors” (J Med Chem, 1998).

For experiment [1], the target named is Opioid receptors; mu & kappa (Homo sapiens) (UniProt P41145+P35372). In words: Ratio of Ke value to kappa receptor to that of mu receptor. Type of experiment: protein assay. The gist of the method:
(§1)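 Selectivity ratios were taken from Ke values measured in smooth muscle (100 nM antagonist, 15 min preincubation). Kappa Ke came from guinea-pig ileum with ethylketazocine, mu Ke from guinea-pig ileum with morphine, and delta Ke from mouse vas deferens with DADLE.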

Experiment [2] addresses Opioid receptors; delta & kappa (Homo sapiens) (UniProt P41145+P41143). In words: Ratio of Ke value to kappa receptor to that of delta receptor. Type of experiment: protein assay. The gist of the method: as §1
Experiment [3] addresses Kappa-type opioid receptor (Rattus norvegicus, UniProt P34975). In words: Effect on binding affinity of mutational exchange of Glu297 in the Opioid receptor kappa 1 in transiently expressed […] cells activity expressed as binding affinity. Type of experiment: cell-based.
The target of experiment [4] is Mu-type opioid receptor (Rattus norvegicus, UniProt P33535). Description: Effect on binding affinity of mutational exchange of Lys303 in the Opioid receptor mu 1 in transiently expressed […] cells activity expressed as binding affinity. In kind it is cell-based.
Chain of Mu-type opioid receptor (P33535 whole entry, looked up): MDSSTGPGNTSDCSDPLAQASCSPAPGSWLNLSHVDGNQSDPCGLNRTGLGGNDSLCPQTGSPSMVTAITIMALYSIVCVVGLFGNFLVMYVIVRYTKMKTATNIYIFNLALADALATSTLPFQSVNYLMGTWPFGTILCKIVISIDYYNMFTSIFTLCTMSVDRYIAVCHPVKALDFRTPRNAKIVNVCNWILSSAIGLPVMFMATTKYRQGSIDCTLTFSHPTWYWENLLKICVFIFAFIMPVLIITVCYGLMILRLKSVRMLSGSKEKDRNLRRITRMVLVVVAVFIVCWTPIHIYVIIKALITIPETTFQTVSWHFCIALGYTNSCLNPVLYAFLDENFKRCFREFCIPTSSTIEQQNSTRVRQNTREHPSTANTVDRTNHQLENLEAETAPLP
Experiment [5] deals with Kappa-type opioid receptor (Rattus norvegicus) (UniProt P34975). Description: Effect on binding affinity of mutational exchange of Glu297 in the Opioid receptor kappa 1 in transiently expressed […] cells activity expressed as binding ratio with nor-BNI.
Chain of Kappa-type opioid receptor (Rattus norvegicus) (P34975 whole entry): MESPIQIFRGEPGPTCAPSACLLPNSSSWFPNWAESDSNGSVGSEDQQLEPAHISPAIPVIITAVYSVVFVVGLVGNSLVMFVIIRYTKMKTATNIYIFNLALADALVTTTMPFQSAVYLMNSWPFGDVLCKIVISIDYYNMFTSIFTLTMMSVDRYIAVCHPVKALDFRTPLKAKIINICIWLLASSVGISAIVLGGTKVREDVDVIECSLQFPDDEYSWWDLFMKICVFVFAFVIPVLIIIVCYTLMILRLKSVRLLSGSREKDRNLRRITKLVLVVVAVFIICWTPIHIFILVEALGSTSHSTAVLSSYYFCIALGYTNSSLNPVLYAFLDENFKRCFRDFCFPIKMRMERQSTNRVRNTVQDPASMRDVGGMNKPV
Experiment [6] deals with Kappa-type opioid receptor (Rattus norvegicus, UniProt P34975, E297K). In words: Mutant factor of the compound against kappa[E297K] with Opioid receptor kappa 1 for binding affinity.
Chain of Kappa-type opioid receptor (Rattus norvegicus, UniProt P34975, E297K) (P34975 whole entry E297K): as the sequence (P34975 whole entry) above, with E297K counted along it
Experiment [7] concerns the target Kappa-type opioid receptor (Cavia porcellus) (UniProt P41144). Description: Opioid antagonist potencies against Opioid receptor kappa 1 from guinea pig ileum employing ethylketazocine (EKC) as agonist. In kind it is functional, tissue-based. The gist of the method: (§2)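 Electrically stimulated guinea-pig ileal longitudinal muscle. Antagonist at 100 nM was incubated 15 min before agonist (ethylketazocine for kappa, morphine for mu). Ke = [antagonist]/(IC50 ratio − 1), where the IC50 ratio is agonist IC50 with antagonist over agonist IC50 alone in the same preparation. Ke is the mean of at least three IC50 ratios.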

Experiment [8] concerns the target Mu-type opioid receptor (Cavia porcellus) (UniProt P97266). In words: Opioid antagonist potencies against Opioid receptor mu 1 from guinea pig ileum employing morphine(M) as agonist. Type of experiment: functional, tissue-based. The gist of the method: as §2
Experiment [9] has as its target Delta-type opioid receptor (Mus musculus) (UniProt P32300). Description: Opioid antagonist potencies against Opioid receptor delta 1 from mouse vas-deferens preparation employing [D-Ala2,D-Leu5]enkephalin (DADLE) as agonist. In kind it is functional. A digest of the protocol: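 Electrically stimulated mouse vas deferens. Antagonist at 100 nM was incubated 15 min before the agonist DADLE. Ke = [antagonist]/(IC50 ratio − 1), using agonist IC50 with versus without antagonist in the same preparation. Ke is from an average of at least three IC50 ratios.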

Chain of Opioid receptors; delta & kappa (Homo sapiens) (P41143 whole entry, looked up): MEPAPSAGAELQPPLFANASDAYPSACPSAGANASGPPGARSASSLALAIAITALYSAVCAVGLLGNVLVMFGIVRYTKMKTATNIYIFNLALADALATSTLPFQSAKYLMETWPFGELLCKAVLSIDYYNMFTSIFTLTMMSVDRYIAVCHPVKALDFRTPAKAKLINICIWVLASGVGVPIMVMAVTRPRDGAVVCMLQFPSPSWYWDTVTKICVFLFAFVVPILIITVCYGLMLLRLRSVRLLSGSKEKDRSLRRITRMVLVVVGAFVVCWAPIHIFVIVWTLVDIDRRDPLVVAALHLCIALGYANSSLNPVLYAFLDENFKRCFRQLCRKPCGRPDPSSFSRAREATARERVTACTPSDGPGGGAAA
Chain of Opioid receptors; delta & kappa (Homo sapiens) (P41145 whole entry, looked up): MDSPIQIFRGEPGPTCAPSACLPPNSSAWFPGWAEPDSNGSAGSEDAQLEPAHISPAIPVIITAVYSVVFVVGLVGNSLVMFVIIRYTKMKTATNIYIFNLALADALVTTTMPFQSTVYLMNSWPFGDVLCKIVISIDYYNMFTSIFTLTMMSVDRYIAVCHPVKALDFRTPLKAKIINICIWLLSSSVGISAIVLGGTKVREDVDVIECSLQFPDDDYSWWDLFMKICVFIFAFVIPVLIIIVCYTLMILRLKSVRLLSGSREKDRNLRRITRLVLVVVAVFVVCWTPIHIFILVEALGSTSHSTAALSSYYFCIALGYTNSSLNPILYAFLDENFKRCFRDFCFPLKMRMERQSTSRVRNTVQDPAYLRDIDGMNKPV
Chain of Kappa-type opioid receptor (Rattus norvegicus, UniProt P34975) (P34975 whole entry, looked up): as the sequence (P34975 whole entry) above
Chain of Opioid receptors; mu & kappa (Homo sapiens) (P35372 whole entry, looked up): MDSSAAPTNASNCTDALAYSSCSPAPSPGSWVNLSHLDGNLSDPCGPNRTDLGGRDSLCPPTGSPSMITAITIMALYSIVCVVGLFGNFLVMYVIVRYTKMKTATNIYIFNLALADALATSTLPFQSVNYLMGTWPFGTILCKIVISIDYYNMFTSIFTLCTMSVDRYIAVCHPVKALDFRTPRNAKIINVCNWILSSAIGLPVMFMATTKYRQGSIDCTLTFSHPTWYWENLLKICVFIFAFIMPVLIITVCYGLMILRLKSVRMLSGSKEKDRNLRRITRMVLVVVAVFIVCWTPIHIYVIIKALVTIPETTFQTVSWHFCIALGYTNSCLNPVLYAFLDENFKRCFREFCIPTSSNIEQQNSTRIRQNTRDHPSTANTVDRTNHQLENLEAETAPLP
Chain of Opioid receptors; mu & kappa (Homo sapiens) (P41145 whole entry, looked up): as the sequence (P41145 whole entry, looked up) above
Chain of Delta-type opioid receptor (Mus musculus) (P32300 whole entry): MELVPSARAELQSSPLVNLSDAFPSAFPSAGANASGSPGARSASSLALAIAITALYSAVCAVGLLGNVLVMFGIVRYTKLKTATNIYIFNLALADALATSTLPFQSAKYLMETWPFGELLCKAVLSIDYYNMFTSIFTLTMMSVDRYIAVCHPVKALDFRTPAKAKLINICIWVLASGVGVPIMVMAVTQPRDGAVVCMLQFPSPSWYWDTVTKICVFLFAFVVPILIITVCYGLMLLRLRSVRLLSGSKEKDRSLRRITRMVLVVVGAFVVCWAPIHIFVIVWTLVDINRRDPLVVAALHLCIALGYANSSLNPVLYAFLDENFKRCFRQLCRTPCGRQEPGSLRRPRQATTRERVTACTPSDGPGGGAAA
Chain of Mu-type opioid receptor (Cavia porcellus) (P97266 whole entry): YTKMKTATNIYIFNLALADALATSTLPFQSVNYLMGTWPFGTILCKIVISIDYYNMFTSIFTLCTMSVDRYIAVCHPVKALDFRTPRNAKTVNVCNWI
Chain of Kappa-type opioid receptor (Cavia porcellus) (P41144 whole entry): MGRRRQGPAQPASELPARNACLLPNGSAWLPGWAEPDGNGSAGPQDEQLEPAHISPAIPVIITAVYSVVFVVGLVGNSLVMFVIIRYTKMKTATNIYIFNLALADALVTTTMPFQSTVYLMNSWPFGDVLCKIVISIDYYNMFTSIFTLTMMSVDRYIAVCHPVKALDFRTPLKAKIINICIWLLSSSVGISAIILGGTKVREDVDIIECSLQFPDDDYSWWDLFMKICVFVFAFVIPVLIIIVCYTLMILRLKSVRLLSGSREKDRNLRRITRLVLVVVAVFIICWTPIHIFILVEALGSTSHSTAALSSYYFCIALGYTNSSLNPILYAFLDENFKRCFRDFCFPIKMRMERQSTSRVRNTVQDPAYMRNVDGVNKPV

For `N=C(N)Nc1ccc2[nH]c3c(c2c1)C[C@@]1(O)[C@H]2Cc4ccc(O)c5c4[C@@]1(CCN2CC1CC1)[C@H]3O5` [GUANIDINONALTRINDOLE], the results for the Selectivity in experiment [1] and in experiment [2] were 208 and 799, respectively. For the same molecule, the results for the inhibitory constant (Ki) in [3], in [4] and in experiment [6] were 0.09 nM, 9.23 nM and 12.9 nM, respectively. The Fana in [5] was determined as 0.75.

As to `N#CN/C(N)=N/c1ccc2[nH]c3c(c2c1)C[C@@]1(O)C2Cc4ccc(O)c5c4[C@@]1(CCN2CC1CC1)[C@H]3O5`, the Ke in experiment [7] turned out to be 3.13 nM; in experiment [8] it was 16.1 nM; in experiment [9], 9.08 nM. In addition, the results for the Selectivity in experiment [1] and in experiment [2] were 5 and 3, respectively. The Fana in [5] was found to be 2.25.

Consider `N#CN=C(N)Nc1ccc2[nH]c3c(c2c1)C[C@@]1(O)C2Cc4ccc(O)c5c4[C@@]1(CCN2CC1CC1)[C@H]3O5`, for which the Ki amounted to 0.27 nM in experiment [3], 4.04 nM in [4] and 2.48 nM in [6].

With `Oc1ccc2c3c1O[C@H]1c4[nH]c5c(c4C[C@@]4(O)[C@@H](C2)N(CC2CC2)CC[C@]314)C[C@@]1(O)[C@H]2Cc3ccc(O)c4c3[C@@]1(CCN2CC1CC1)[C@H]5O4`, in experiment [5], the Fana is 1.

The Ki is the equilibrium dissociation constant of an inhibitor or competing ligand from its target.
